Results: ChEMBL document CHEMBL1914430, “Synthesis of some new 1,3,5-trisubstituted pyrazolines bearing benzene sulfonamide as anticancer and anti-inflammatory agents” (Bioorg Med Chem Lett, 2011)

Experiments:
Assay type in all cases: functional
Rattus norvegicus [1] = test: Antiinflammatory activity in Wistar rat assessed as inhibition of carrageenan-induced hind paw edema at 20 mg/kg, po administered 30 mins before carrageenan challenge measured after 3 hrs by plethysmometer
Procedure, shortened: (§1)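 Wistar rats of either sex, 150–175 g, fasted 16 h, n = 6 per group. Compound given orally at 20 mg/kg as a suspension in 1% CMC in water (10 mL/kg); controls got vehicle only. After 30 min, 0.1 mL of 1% carrageenan in saline was injected subplantar into the left hind paw. Paw volume was measured by plethysmometer at 0, 3 and 5 h. Inhibition = (1 − Vt/Vc) × 100, reported as mean ± SEM.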

Rattus norvegicus [2] = test: Antiinflammatory activity in Wistar rat assessed as inhibition of carrageenan-induced hind paw edema at 20 mg/kg, po administered 30 mins before carrageenan challenge measured after 5 hrs by plethysmometer; procedure, shortened: as §1
SNB-19 = test: Anticancer activity against human SNB19 cells assessed as cellular growth at 10 uM
Procedure, shortened: (§2)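 Primary single-dose screen at 10⁻⁵ M, run under the NCI Drug Evaluation Branch protocol against the full panel of about 60 human tumour lines. The lines come from leukaemia, melanoma, lung, colon, CNS, ovarian, renal, prostate and breast cancers. Read-out is cellular growth.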

SN12C = test: Anticancer activity against human SN12C cells assessed as cellular growth at 10 uM; procedure, shortened: as §2
A549 = test: Anticancer activity against human A549 cells assessed as cellular growth at 10 uM
Procedure, shortened: (§3)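 Primary one-dose screen at 10⁻⁵ M, run per the NCI Drug Evaluation Branch protocol on the full panel of about 60 human tumor lines. The panel covers nine cancer types: leukemia, melanoma, lung, colon, CNS, ovarian, renal, prostate and breast.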

SF-539 = test: Anticancer activity against human SF539 cells assessed as cellular growth at 10 uM; procedure, shortened: as §2
IGROV-1 = test: Anticancer activity against human IGROV1 cells assessed as cellular growth at 10 uM; procedure, shortened: as §3
ACHN = test: Anticancer activity against human ACHN cells assessed as cellular growth at 10 uM; procedure, shortened: as §3
SF-295 = test: Anticancer activity against human SF295 cells assessed as cellular growth at 10 uM; procedure, shortened: as §2
SNB-75 = test: Anticancer activity against human SNB75 cells assessed as cellular growth at 10 uM; procedure, shortened: as §2
U-251 = test: Anticancer activity against human U251 cells assessed as cellular growth at 10 uM
Procedure, shortened: (§4)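 NCI primary one-dose screen at 10⁻⁵ M against the ~60 human tumour cell line panel (leukemia, melanoma, lung, colon, CNS, ovarian, renal, prostate, breast). Read-out is cellular growth.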

LOX IMVI = test: Anticancer activity against human LOXIMVI cells assessed as cellular growth at 10 uM; procedure, shortened: as §3
HCT-116 = test: Anticancer activity against human HCT116 cells assessed as cellular growth at 10 uM; procedure, shortened: as §3
EKVX = test: Anticancer activity against human EKVX cells assessed as cellular growth at 10 uM; procedure, shortened: as §3
KM12 = test: Anticancer activity against human KM12 cells assessed as cellular growth at 10 uM; procedure, shortened: as §3
NCI-H460 = test: Anticancer activity against human NCI-H460 cells assessed as cellular growth at 10 uM; procedure, shortened: as §2
NCI-H522 = test: Anticancer activity against human NCI-H522 cells assessed as cellular growth at 10 uM; procedure, shortened: as §2
RXF 393 = test: Anticancer activity against human RXF393 cells assessed as cellular growth at 10 uM; procedure, shortened: as §2
[3] = Anticancer activity against human Hs 578T cells assessed as cellular growth at 10 uM; procedure, shortened: as §3
UACC-62 = test: Anticancer activity against human UACC62 cells assessed as cellular growth at 10 uM; procedure, shortened: as §4
OVCAR-5 = test: Anticancer activity against human OVCAR5 cells assessed as cellular growth at 10 uM; procedure, shortened: as §2
UACC-257 = test: Anticancer activity against human UACC257 cells assessed as cellular growth at 10 uM; procedure, shortened: as §4
SK-MEL-5 = test: Anticancer activity against human SK-MEL-5 cells assessed as cellular growth at 10 uM; procedure, shortened: as §2
SK-OV-3 = test: Anticancer activity against human SKOV3 cells assessed as cellular growth at 10 uM; procedure, shortened: as §2
NCI-H226 = test: Anticancer activity against human NCI-H226 cells assessed as cellular growth at 10 uM; procedure, shortened: as §2
BT-549 = test: Anticancer activity against human BT549 cells assessed as cellular growth at 10 uM; procedure, shortened: as §3
MDA-MB-468 = test: Anticancer activity against human MDA-MB-468 cells assessed as cellular growth at 10 uM; procedure, shortened: as §2
OVCAR-3 = test: Anticancer activity against human OVCAR3 cells assessed as cellular growth at 10 uM; procedure, shortened: as §2
HT-29 = test: Anticancer activity against human HT-29 cells assessed as cellular growth at 10 uM; procedure, shortened: as §3
NCI-H23 = test: Anticancer activity against human NCI-H23 cells assessed as cellular growth at 10 uM; procedure, shortened: as §2
NCI/ADR-RES = test: Anticancer activity against human NCI/ADR-RES cells assessed as cellular growth at 10 uM; procedure, shortened: as §2
HOP-62 = test: Anticancer activity against human HOP62 cells assessed as cellular growth at 10 uM; procedure, shortened: as §3
SF-268 = test: Anticancer activity against human SF268 cells assessed as cellular growth at 10 uM; procedure, shortened: as §2
UO-31 = test: Anticancer activity against human UO31 cells assessed as cellular growth at 10 uM; procedure, shortened: as §4
MDA-MB-231 = test: Anticancer activity against human MDA-MB-231 cells assessed as cellular growth at 10 uM; procedure, shortened: as §3
Malme-3M = test: Anticancer activity against human MALME-3M cells assessed as cellular growth at 10 uM; procedure, shortened: as §3
HCT-15 = test: Anticancer activity against human HCT15 cells assessed as cellular growth at 10 uM; procedure, shortened: as §3
SK-MEL-2 = test: Anticancer activity against human SK-MEL-2 cells assessed as cellular growth at 10 uM; procedure, shortened: as §2
A498 = test: Anticancer activity against human A498 cells assessed as cellular growth at 10 uM; procedure, shortened: as §3
RPMI-8226 = test: Anticancer activity against human RPMI8226 cells assessed as cellular growth at 10 uM; procedure, shortened: as §2
786-0 = test: Anticancer activity against human 786-0 cells assessed as cellular growth at 10 uM; procedure, shortened: as §3
HCC 2998 = test: Anticancer activity against human HCC2998 cells assessed as cellular growth at 10 uM; procedure, shortened: as §3
PC-3 = test: Anticancer activity against human PC3 cells assessed as cellular growth at 10 uM; procedure, shortened: as §2
HOP-92 = test: Anticancer activity against human HOP92 cells assessed as cellular growth at 10 uM; procedure, shortened: as §3
COLO 205 = test: Anticancer activity against human COLO205 cells assessed as cellular growth at 10 uM; procedure, shortened: as §3
TK-10 = test: Anticancer activity against human TK10 cells assessed as cellular growth at 10 uM; procedure, shortened: as §4
SK-MEL-28 = test: Anticancer activity against human SK-MEL-28 cells assessed as cellular growth at 10 uM; procedure, shortened: as §2
MDA-MB-435 = test: Anticancer activity against human MDA-MB-435 cells assessed as cellular growth at 10 uM; procedure, shortened: as §3
T47D = test: Anticancer activity against human T47D cells assessed as cellular growth at 10 uM; procedure, shortened: as §4
NCI-H322M = test: Anticancer activity against human NCI-H322M cells assessed as cellular growth at 10 uM; procedure, shortened: as §2
MCF7 = test: Anticancer activity against human MCF7 cells assessed as cellular growth at 10 uM; procedure, shortened: as §3
SW-620 = test: Anticancer activity against human SW620 cells assessed as cellular growth at 10 uM; procedure, shortened: as §4
DU-145 = test: Anticancer activity against human DU145 cells assessed as cellular growth at 10 uM; procedure, shortened: as §3
M14 = test: Anticancer activity against human M14 cells assessed as cellular growth at 10 uM; procedure, shortened: as §3
OVCAR-8 = test: Anticancer activity against human OVCAR8 cells assessed as cellular growth at 10 uM; procedure, shortened: as §2
OVCAR-4 = test: Anticancer activity against human OVCAR4 cells assessed as cellular growth at 10 uM; procedure, shortened: as §2

COc1cc(C)c(Cl)cc1C1=NN(c2ccc(S(N)(=O)=O)cc2)C(/C=C/c2ccccc2)C1 (configuration not stated)
inhibition in vivo at 20 mg/kg (Rattus norvegicus [1]): 55.3% | inhibition in vivo at 20 mg/kg (Rattus norvegicus [2]): 52.4%

COc1cc(C)c(Cl)cc1C1=NN(c2ccc(S(N)(=O)=O)cc2)C(c2cc(OC)c(OC)c(OC)c2)C1 (configuration not stated)
inhibition in vivo at 20 mg/kg (Rattus norvegicus [1]): 34.2% | inhibition in vivo at 20 mg/kg (Rattus norvegicus [2]): 21.4%

COc1ccc(C2CC(c3cc(Cl)c(C)cc3OC)=NN2c2ccc(S(N)(=O)=O)cc2)cc1OC (configuration not stated)
Activity (SNB-19): 100.7% | Activity (SN12C): 87.41% | Activity (A549): 73.23% | Activity (SF-539): 102.69% | Activity (IGROV-1): 79.08% | Activity (ACHN): 83.96% | Activity (SF-295): 122.81% | Activity (SNB-75): 83.56% | Activity (U-251): 78.37% | Activity (LOX IMVI): 77.92% | Activity (HCT-116): 56.66% | Activity (EKVX): 80.65% | Activity (KM12): 91.8% | Activity (NCI-H460): 89.78% | Activity (NCI-H522): 74.33% | Activity (RXF 393): 77.69% | Activity [3]: 100.69% | Activity (UACC-62): 65.06% | Activity (OVCAR-5): 70.62% | Activity (UACC-257): 87.16% | Activity (SK-MEL-5): 84.63% | inhibition in vivo at 20 mg/kg (Rattus norvegicus [1]): 31.6% | Activity (SK-OV-3): 116.37% | Activity (NCI-H226): 81.27% | Activity (BT-549): 83.23% | Activity (MDA-MB-468): 94.62% | Activity (OVCAR-3): 103.3% | Activity (HT-29): 78.73% | Activity (NCI-H23): 75.79% | Activity (NCI/ADR-RES): 77.18% | Activity (HOP-62): 87.79% | Activity (SF-268): 90.07% | Activity (UO-31): 59.09% | Activity (MDA-MB-231): 84.64% | Activity (Malme-3M): 101.32% | Activity (HCT-15): 75.93% | Activity (SK-MEL-2): 95.75% | Activity (A498): 111.51% | Activity (RPMI-8226): 90.96% | Activity (786-0): 92.29% | inhibition in vivo at 20 mg/kg (Rattus norvegicus [2]): 47.6% | Activity (HCC 2998): 99.94% | Activity (PC-3): 52.25% | Activity (HOP-92): 101.2% | Activity (COLO 205): 101.3% | Activity (TK-10): 112.95% | Activity (SK-MEL-28): 108.41% | Activity (MDA-MB-435): 95.83% | Activity (T47D): 77.03% | Activity (NCI-H322M): 103.5% | Activity (MCF7): 80.37% | Activity (SW-620): 93.6% | Activity (DU-145): 105.76% | Activity (M14): 81.83% | Activity (OVCAR-8): 73.83% | Activity (OVCAR-4): 87.79%

COc1cc(C)c(Cl)cc1C1=NN(c2ccc(S(N)(=O)=O)cc2)C(c2cccc(O)c2)C1 (configuration not stated)
inhibition in vivo at 20 mg/kg (Rattus norvegicus [1]): 39.5% | inhibition in vivo at 20 mg/kg (Rattus norvegicus [2]): 16.7%
